Laboratory results published in article PMC6925334 (ACS chemical biology, 2019).

Tests used:
[1] = target: IRE1β* RNase (Homo sapiens, UniProt Q76MJ5); experiment: fluorescence-quenched XBP1 mini-substrate RNase assay, IRE1β*; assay type: biochemical
Summary of the method: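 Recombinant IRE1β* RNase cleaves a FRET-quenched XBP1 mini-substrate, monitored in real time as a fluorescence increase. Activation is tested at a low, mainly monomeric IRE1β* concentration and inhibition at a higher, dimer-containing concentration. Initial cleavage rates are compared with DMSO. IC50 values are mean ± SEM, n=3. Selectivity is the IRE1α* RNase IC50 divided by the IRE1β* RNase IC50.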

[2] = target: IRE1α* RNase (Homo sapiens, UniProt O75460); experiment: fluorescence-quenched XBP1 mini-substrate RNase assay, IRE1α*; assay type: biochemical; conditions: read-out: IRE1α RNase IC50, mean ± SEM, n=3
Summary of the method: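 IRE1α* RNase activity was followed in vitro as the real-time rise in fluorescence on cleavage of a FRET-quenched XBP1 mini-substrate. IC50 was taken from inhibition curves, mean ± SEM, n=3. Selectivity is the IRE1α RNase IC50 divided by the IRE1β RNase IC50, for each inhibitor.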

Chain of IRE1β* RNase (Q76MJ5 452-926 limits assumed): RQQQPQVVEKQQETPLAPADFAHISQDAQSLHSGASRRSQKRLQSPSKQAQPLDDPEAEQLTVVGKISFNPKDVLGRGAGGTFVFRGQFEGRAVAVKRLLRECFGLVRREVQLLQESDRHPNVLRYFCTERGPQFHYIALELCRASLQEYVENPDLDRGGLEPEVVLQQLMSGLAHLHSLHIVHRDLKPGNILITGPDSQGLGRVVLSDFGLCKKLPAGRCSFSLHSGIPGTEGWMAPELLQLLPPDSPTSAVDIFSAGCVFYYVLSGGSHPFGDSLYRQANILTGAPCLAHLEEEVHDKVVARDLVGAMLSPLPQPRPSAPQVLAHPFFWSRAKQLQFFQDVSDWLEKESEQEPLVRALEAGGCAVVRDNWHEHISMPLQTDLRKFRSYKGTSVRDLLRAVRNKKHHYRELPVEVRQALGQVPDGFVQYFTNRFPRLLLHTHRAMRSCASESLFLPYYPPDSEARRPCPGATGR
Chain of IRE1α* RNase (O75460 465-977 limits assumed): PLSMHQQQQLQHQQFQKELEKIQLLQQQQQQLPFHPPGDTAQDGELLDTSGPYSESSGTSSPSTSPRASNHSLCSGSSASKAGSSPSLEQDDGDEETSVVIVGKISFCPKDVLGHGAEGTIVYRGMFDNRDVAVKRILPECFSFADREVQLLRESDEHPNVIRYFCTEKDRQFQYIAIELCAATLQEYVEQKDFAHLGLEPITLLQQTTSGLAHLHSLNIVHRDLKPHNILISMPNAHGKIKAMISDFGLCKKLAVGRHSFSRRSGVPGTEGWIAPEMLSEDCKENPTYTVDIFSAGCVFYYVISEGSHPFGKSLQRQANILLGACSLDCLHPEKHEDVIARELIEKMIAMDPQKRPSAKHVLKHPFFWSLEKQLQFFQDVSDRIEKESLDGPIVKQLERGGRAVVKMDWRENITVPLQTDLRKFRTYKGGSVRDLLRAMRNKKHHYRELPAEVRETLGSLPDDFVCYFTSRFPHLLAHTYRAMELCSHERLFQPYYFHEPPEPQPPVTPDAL

Row | SMILES | rate of XBP1 mini-substrate cleavage relative to the apo form ([1]; Low [IRE1β*] (mainly monomeric), RNase activation) | IC50 [2] | effect on ability to cleave the XBP1 mini-substrate ([1]; High [IRE1β*] (RNase active dimer)) | IRE1β RNase Selectivity (Fold) ([1]; IRE1α* RNase IC50 divided by IRE1β* RNase IC50) | IC50 ([1]; read-out: IRE1β RNase IC50, mean ± SEM, n=3, XBP1 mini-substrate)
1 | O=C(Nc1c[nH]nc1-c1nc2ccc(CN3CCOCC3)cc2[nH]1)NC1CC1 [AT9283] | 12 fold |  |  |  | 
2 | Cc1ccc2c(NS(=O)(=O)c3ccccc3Cl)cccc2c1Oc1ncccc1-c1ccnc(N[C@H]2CCCNC2)n1 [compound 1] |  | 5 ± 2.3 nM | almost complete loss in its ability to cleave the XBP1 mini-substrate | 0.09 Fold | 55 ± 5 nM
